From publication PMC11276401 (RSC Advances, 2024)
Where “and” joins values, the source holds several entries; their conditions need not be identical. Identical values can stand only once.

Experiments:
MCF-7 = assay: SRB assay, in vitro anticancer activity; assay type: cell-based; settings: Homo sapiens, MCF7, 48 h, read-out: GI50 MCF-7
HeLa = assay: SRB assay, in vitro anticancer activity; assay type: cell-based; settings: Homo sapiens, 48 h, read-out: GI50 HeLa
MIAPACA = assay: SRB assay, in vitro anticancer activity; assay type: cell-based; settings: Homo sapiens, MIA PaCa-2, 48 h, read-out: GI50 MIAPACA
HeLa and MIAPACA = assay: SRB assay, range stated over two cell lines; assay type: cell-based; settings: Homo sapiens, read-out: GI50 against HeLa and MIAPACA
[1] = tested on: caspase 3/7 in MCF-7 cells; assay: Caspase-Glo 3/7 activation assay; assay type: cell-based, human; settings: 20 μg ml^−1, 24 h
Outline: (§1)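 Caspase 3/7 activation in the named human cancer cells is expressed as percent activation after treatment with the test compound. Podophyllotoxin is run alongside as the positive control.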

bovine brain tubulin = assay: Tubulin polymerization assay; assay type: biochemical; settings: read-out: Tubulin polymerization inhibition IC50; 2 mg/mL tubulin, 37 °C
MCF-7, HeLa and MIAPACA = assay: SRB assay, range stated over three cell lines; assay type: cell-based; settings: Homo sapiens, read-out: GI50 against three cell lines
Outline: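 Human MCF-7, HeLa and MIA PaCa-2 cancer cell lines are exposed to the test compounds, with podophyllotoxin as positive control. Growth inhibition is reported as GI50.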

[2] = tested on: caspase 3/7 in MIA PaCa2 cells; assay: Caspase-Glo 3/7 activation assay; assay type: cell-based, human; settings: 20 μg ml^−1, 24 h
Outline: as §1

[3] = tested on: caspase 3/7 in HeLa cells; assay: Caspase-Glo 3/7 activation assay; assay type: cell-based, human; settings: 20 μg ml^−1, 24 h
Outline: as §1

[4] = tested on: caspase 3/7, 8, and 9 in HeLa, MCF-7 and MIA PaCa2 cancer cells; assay: Caspase 3/7, 8 and 9 activation, values not assigned to a caspase or cell line; assay type: cell-based, human; settings: MCF-7 and MIA PaCa2 cells, assignment and concentration not clear

Row | GI50 (MCF-7) | GI50 (HeLa) | GI50 (MIAPACA) | IC50 (bovine brain tubulin) | SMILES | GI50 (HeLa and MIAPACA) | caspase 3/7 activation [1] | GI50 (MCF-7, HeLa and MIAPACA) | caspase 3/7 activation [2] | caspase 3/7 activation [3] | caspase 3/7, 8, and 9 activations [4]
1 | 4870 ± 790 nM | 6.12 ± 1.08 µM | 13.1 ± 3.27 µM |  | COc1cc([C@@H]2c3cc4c(cc3[C@@H](OCc3cc(-c5ccc(F)cc5)no3)[C@H]3COC(=O)C23)OCO4)cc(OC)c1OC (some centres unmarked) [Compound 6h] |  |  |  |  |  | 
2 | 230 ± 120 nM | 1.11 ± 0.29 µM | 1.54 ± 0.18 µM | 1320 nM | COc1cc([C@@H]2c3cc4c(cc3[C@@H](OCc3cc(-c5ccc([N+](=O)[O-])cc5)no3)[C@H]3COC(=O)C23)OCO4)cc(OC)c1OC (some centres unmarked) [Compound 6j] | 1030 to 1540 nM | 90.1% |  |  |  | 
3 | 4320 ± 830 nM | 7.48 ± 0.69 µM | 6.84 ± 2.01 µM |  | COc1cc([C@@H]2c3cc4c(cc3[C@@H](OCc3cc(-c5ccc(Br)cc5)no3)[C@H]3COC(=O)C23)OCO4)cc(OC)c1OC (some centres unmarked) [Compound 6g] |  |  |  |  |  | 
4 | 360 ± 170 nM | 2.19 ± 0.84 µM | 2.33 ± 0.18 µM | 3790 nM | COc1cc([C@@H]2c3cc4c(cc3[C@@H](OCc3cc(-c5cc(Cl)cc(Cl)c5)no3)[C@H]3COC(=O)C23)OCO4)cc(OC)c1OC (some centres unmarked) [Compound 6m] |  |  |  |  |  | 44.8% and 53.4% and 65.0% and 63.0% and 41.9% and 51.7%
5 | 2130 ± 370 nM | 3.05 ± 1.02 µM | 3.14 ± 0.32 µM |  | COc1cc([C@@H]2c3cc4c(cc3[C@@H](OCc3cc(-c5ccc(Cl)cc5)no3)[C@H]3COC(=O)C23)OCO4)cc(OC)c1OC (some centres unmarked) [Compound 6f] |  |  |  |  |  | 
6 | 3150 ± 430 nM | 9.68 ± 3.12 µM | 18.3 ± 2.87 µM |  | COc1cc([C@@H]2c3cc4c(cc3[C@@H](OCc3cc(-c5cccc(Cl)c5)no3)[C@H]3COC(=O)C23)OCO4)cc(OC)c1OC (some centres unmarked) [Compound 6k] |  |  |  |  |  | 
7 | 1340 ± 230 nM | 2.74 ± 0.52 µM | 2.28 ± 0.29 µM |  | COc1cc([C@@H]2c3cc4c(cc3[C@@H](OCc3cc(-c5cc(C)cc(C)c5)no3)[C@H]3COC(=O)C23)OCO4)cc(OC)c1OC (some centres unmarked) [Compound 6d] |  |  |  |  |  | 
8 | 3920 ± 820 nM | 3.83 ± 1.54 µM | 4.67 ± 1.93 µM |  | COc1cc([C@@H]2c3cc4c(cc3[C@@H](OCc3cc(-c5cccc(C)c5)no3)[C@H]3COC(=O)C23)OCO4)cc(OC)c1OC (some centres unmarked) [Compound 6c] |  |  |  |  |  | 

Row | SMILES | GI50 (MCF-7) | GI50 (HeLa) | GI50 (MIAPACA) | IC50 (bovine brain tubulin) | GI50 (HeLa and MIAPACA) | caspase 3/7 activation [1] | GI50 (MCF-7, HeLa and MIAPACA) | caspase 3/7 activation [2] | caspase 3/7 activation [3] | caspase 3/7, 8, and 9 activations [4]
9 | COc1cc([C@@H]2c3cc4c(cc3[C@H](O)[C@H]3COC(=O)[C@H]23)OCO4)cc(OC)c1OC [Podophyllotoxin, podophyllotoxin, reference compound] | 310 ± 190 nM | 0.74 ± 0.23 µM | 0.51 ± 0.12 µM | 840 nM | 510 to 740 nM | 91.9% | 310 to 510 nM | 88.6% | 86.9% | 
